Reference: ChEMBL document CHEMBL4725330, “The design, synthesis and evaluation of 2-aminobenzoxazole analogues as potent and orally efficacious ChemR23 inhibitors” (Bioorg Med Chem, 2020)

Test system: not listed separately
Test: AUC (0 to infinity) in cynomolgus monkey at 10 mg/kg, po by LC-MS/MS analysis
Format: ADME, organism-based, Macaca fascicularis
Parameters: time infinity, route oral, dose 10 mg/kg
Settings: in vivo
Method in brief: (§1)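 Single-compound oral dosing, 10 mg/kg as a suspension in 0.5% methylcellulose, to fed cynomolgus monkeys. Plasma was deproteinized with ice-cold acetonitrile plus internal standard and quantified by LC/MS/MS from analyte/IS peak-area ratios on a calibration curve. Values are means of three determinations.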

| Compound | AUC(0-inf) [ng·h/mL] |
| --- | --- |
| Cc1ccc(-c2nc(=O)o[nH]2)c(-c2ccc([C@@H](C)N(CC3CC3)c3nc4c(C(=O)O)cccc4o3)cc2)c1 | 22200 |
| CCCCN(c1nc2c(C(=O)O)cccc2o1)[C@H](C)c1ccc(-c2cc(Cl)ccc2-c2nc(=O)o[nH]2)cc1 | 7090 |

Biological target: T1, Chemerin-like receptor 1 (Homo sapiens, UniProt Q99788)
T1 sequence (Q99788 whole entry): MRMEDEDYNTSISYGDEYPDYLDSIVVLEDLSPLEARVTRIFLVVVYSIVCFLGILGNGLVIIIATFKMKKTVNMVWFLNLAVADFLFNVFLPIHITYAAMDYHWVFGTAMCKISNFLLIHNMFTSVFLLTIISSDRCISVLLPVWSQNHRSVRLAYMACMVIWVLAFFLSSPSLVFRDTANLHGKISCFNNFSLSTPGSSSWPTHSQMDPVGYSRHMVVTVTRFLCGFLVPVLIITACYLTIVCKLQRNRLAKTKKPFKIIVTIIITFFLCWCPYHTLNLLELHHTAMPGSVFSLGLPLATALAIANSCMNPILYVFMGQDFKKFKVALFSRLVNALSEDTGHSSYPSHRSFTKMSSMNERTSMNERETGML
Test: Inhibition of chemR23 in human CAL1 cells assessed as inhibition of chemerin-induced intracellular calcium ion concentration preincubated for 45 mins followed by human chemerin addition by FDSS6000 analysis
Format: functional, cell-based
Settings: not given

| Compound | IC50 [nM] |
| --- | --- |
| C[C@H](c1ccc(-c2cc(F)ccc2-c2nc(=O)o[nH]2)cc1)N(CC1CC1)c1nc2c(C(=O)O)cccc2o1 | 2.3 |
| Cc1ccc(-c2nc(=O)o[nH]2)c(-c2ccc([C@@H](C)N(CC3CC3)c3nc4c(C(=O)O)cccc4o3)cc2)c1 | 3.2 |
| CCCCN(c1nc2c(C(=O)O)cccc2o1)[C@H](C)c1ccc(-c2cc(Cl)ccc2-c2nc(=O)o[nH]2)cc1 | 1.2 |

Species: Macaca fascicularis
Test: Induction of chemR23 internalization in whole blood of cynomolgus monkey assessed as internalization rate at 100 uM by flow cytometric analysis relative to control
Format: tissue-based
Settings: not given

| Compound | Activity [%] |
| --- | --- |
| Cc1ccc(-c2nc(=O)o[nH]2)c(-c2ccc([C@@H](C)N(CC3CC3)c3nc4c(C(=O)O)cccc4o3)cc2)c1 | 82 |

Test system: not listed separately
Test: Fraction unbound in cynomolgus monkey plasma at 1 mg/kg, po administered as cassette dose incubated for 16 to 24 hrs by equilibrium dialysis based LC-MS analysis
Format: ADME, organism-based, Macaca fascicularis
Settings: in vivo, time 16-24 hrs
Method in brief: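 Monkey plasma diluted with PBS and spiked with compound at 1 µM (final DMSO 0.05% v/v) was equilibrium-dialysed against PBS (membrane MWCO 12000–14000) for 16–24 h at 37 °C in a CO2 incubator. Both sides were deproteinized with acetonitrile containing IS and analysed by LC-MS/MS. Undiluted fu,p was calculated from the diluted value using the dilution factor.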

| Compound | Fu |
| --- | --- |
| C[C@H](c1ccc(-c2cc(F)ccc2-c2nc(=O)o[nH]2)cc1)N(CC1CC1)c1nc2c(C(=O)O)cccc2o1 | 0.00977 fraction (unitless) |
| Cc1ccc(-c2nc(=O)o[nH]2)c(-c2ccc([C@@H](C)N(CC3CC3)c3nc4c(C(=O)O)cccc4o3)cc2)c1 | 0.023 fraction (unitless) |
| CCCCN(c1nc2c(C(=O)O)cccc2o1)[C@H](C)c1ccc(-c2cc(Cl)ccc2-c2nc(=O)o[nH]2)cc1 | 0.0135 fraction (unitless) |

Test system: not listed separately
Test: Half-life in cynomolgus monkey at 1 mg/kg, po administered as cassette dose by LC-MS/MS analysis
Format: ADME, organism-based, Macaca fascicularis
Settings: in vivo
Method in brief: (§2)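 Cassette oral dosing, 1.0 mg/kg as a suspension in 0.5% methylcellulose, to fed cynomolgus monkeys. Plasma was obtained from blood, deproteinized with ice-cold acetonitrile containing internal standard, and measured by LC/MS/MS against a calibration curve using analyte/IS peak-area ratios. Values are means of three determinations.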

| Compound | half-life [h] |
| --- | --- |
| C[C@H](c1ccc(-c2cc(F)ccc2-c2nc(=O)o[nH]2)cc1)N(CC1CC1)c1nc2c(C(=O)O)cccc2o1 | 4.1 |
| Cc1ccc(-c2nc(=O)o[nH]2)c(-c2ccc([C@@H](C)N(CC3CC3)c3nc4c(C(=O)O)cccc4o3)cc2)c1 | 2.8 |
| CCCCN(c1nc2c(C(=O)O)cccc2o1)[C@H](C)c1ccc(-c2cc(Cl)ccc2-c2nc(=O)o[nH]2)cc1 | 2 |

Test system: not listed separately
Test: Plasma concentration in cynomolgus monkey at 50 mg/kg, po measured at 8 hrs of administration
Format: ADME, organism-based, Macaca fascicularis
Settings: not given
Method in brief: (§3)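 Cynomolgus monkeys received 50 mg/kg orally as a suspension in 0.5% methylcellulose. Plasma concentrations were measured at 2, 4 and 8 h post-dose, and each animal was reported individually.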

| Compound | concentration at 8 h [µM] |
| --- | --- |
| Cc1ccc(-c2nc(=O)o[nH]2)c(-c2ccc([C@@H](C)N(CC3CC3)c3nc4c(C(=O)O)cccc4o3)cc2)c1 | 30.4 |

Test system: not listed separately
Test: MRT in cynomolgus monkey at 10 mg/kg, po by LC-MS/MS
Format: ADME, organism-based, Macaca fascicularis
Settings: in vivo
Method in brief: as §1

| Compound | MRT [h] |
| --- | --- |
| Cc1ccc(-c2nc(=O)o[nH]2)c(-c2ccc([C@@H](C)N(CC3CC3)c3nc4c(C(=O)O)cccc4o3)cc2)c1 | 2.9 |
| CCCCN(c1nc2c(C(=O)O)cccc2o1)[C@H](C)c1ccc(-c2cc(Cl)ccc2-c2nc(=O)o[nH]2)cc1 | 4.1 |

Species: Macaca fascicularis
Test: Induction of chemR23 internalization in whole blood of cynomolgus monkey assessed as internalization rate at 30 uM by flow cytometric analysis relative to control
Format: tissue-based
Settings: not given

| Compound | Activity [%] |
| --- | --- |
| Cc1ccc(-c2nc(=O)o[nH]2)c(-c2ccc([C@@H](C)N(CC3CC3)c3nc4c(C(=O)O)cccc4o3)cc2)c1 | 53 |

Test system: not listed separately
Test: AUC (0 to infinity) in cynomolgus monkey at 1 mg/kg, po administered as cassette dose by LC-MS/MS analysis
Format: ADME, organism-based, Macaca fascicularis
Parameters: time infinity, route oral, dose 1 mg/kg
Settings: in vivo
Method in brief: as §2

| Compound | AUC(0-inf) [ng·h/mL] |
| --- | --- |
| C[C@H](c1ccc(-c2cc(F)ccc2-c2nc(=O)o[nH]2)cc1)N(CC1CC1)c1nc2c(C(=O)O)cccc2o1 | 4410 |
| Cc1ccc(-c2nc(=O)o[nH]2)c(-c2ccc([C@@H](C)N(CC3CC3)c3nc4c(C(=O)O)cccc4o3)cc2)c1 | 4830 |
| CCCCN(c1nc2c(C(=O)O)cccc2o1)[C@H](C)c1ccc(-c2cc(Cl)ccc2-c2nc(=O)o[nH]2)cc1 | 1040 |

Test system: not listed separately
Test: Induction of chemR23 internalization on pDCs of cynomolgus monkey assessed as chemR23 expression relative to pre-dose at 50 mg/kg, po measured at 4 hrs of administration by flow cytometric analysis
Settings: not given

| Compound | ChemR23 expression [%] |
| --- | --- |
| Cc1ccc(-c2nc(=O)o[nH]2)c(-c2ccc([C@@H](C)N(CC3CC3)c3nc4c(C(=O)O)cccc4o3)cc2)c1 | 10 |

Test system: not listed separately
Test: Drug concentration in cynomolgus monkey at 10 mg/kg, po by LC-MS/MS analysis measured upto 8 hrs
Format: ADME, organism-based, Macaca fascicularis
Settings: in vivo, read-out: Ct
Method in brief: as §1

| Compound | concentration at 8 h [ng/mL] |
| --- | --- |
| Cc1ccc(-c2nc(=O)o[nH]2)c(-c2ccc([C@@H](C)N(CC3CC3)c3nc4c(C(=O)O)cccc4o3)cc2)c1 | 206 |

Test system: not listed separately
Test: Induction of chemR23 internalization on pDCs of cynomolgus monkey assessed as internalization rate at 50 mg/kg, po measured after 4 hrs of administration by flow cytometric analysis relative to control
Format: functional, Macaca fascicularis
Settings: not given
Method in brief: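 Cynomolgus monkeys received 50 mg/kg orally as a suspension in 0.5% methylcellulose. Blood was drawn before dosing and at 2, 4 and 8 h. pDCs (HLA-DR+CD123+) were stained for ChemR23 and read by flow cytometry as GeoMFI. Internalization was expressed as expression at each time relative to pre-dose. Each animal was reported individually.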

| Compound | Activity [%] |
| --- | --- |
| Cc1ccc(-c2nc(=O)o[nH]2)c(-c2ccc([C@@H](C)N(CC3CC3)c3nc4c(C(=O)O)cccc4o3)cc2)c1 | 74 |

Test system: not listed separately
Test: Half-life in cynomolgus monkey at 10 mg/kg, po by LC-MS/MS analysis
Format: ADME, organism-based, Macaca fascicularis
Settings: in vivo
Method in brief: as §1

| Compound | half-life [h] |
| --- | --- |
| Cc1ccc(-c2nc(=O)o[nH]2)c(-c2ccc([C@@H](C)N(CC3CC3)c3nc4c(C(=O)O)cccc4o3)cc2)c1 | 1 |
| CCCCN(c1nc2c(C(=O)O)cccc2o1)[C@H](C)c1ccc(-c2cc(Cl)ccc2-c2nc(=O)o[nH]2)cc1 | 2 |

Test system: not listed separately
Test: Induction of chemR23 internalization on pDCs of cynomolgus monkey assessed as chemR23 expression relative to pre-dose at 50 mg/kg, po measured at 2 hrs of administration by flow cytometric analysis
Settings: not given

| Compound | ChemR23 expression [%] |
| --- | --- |
| Cc1ccc(-c2nc(=O)o[nH]2)c(-c2ccc([C@@H](C)N(CC3CC3)c3nc4c(C(=O)O)cccc4o3)cc2)c1 | 30 |

Test system: not listed separately
Test: Oral bioavailability in cynomolgus monkey at 1 mg/kg and 0.1 mg/kg, iv administered as cassette dose by LC-MS/MS analysis
Format: ADME, organism-based, Macaca fascicularis
Settings: in vivo
Method in brief: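 Plasma was deproteinized with ice-cold acetonitrile containing internal standard and quantified by LC/MS/MS against a calibration curve from analyte/IS peak-area ratios. Values are means of three determinations.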

| Compound | bioavailability [%] |
| --- | --- |
| C[C@H](c1ccc(-c2cc(F)ccc2-c2nc(=O)o[nH]2)cc1)N(CC1CC1)c1nc2c(C(=O)O)cccc2o1 | 82 |
| Cc1ccc(-c2nc(=O)o[nH]2)c(-c2ccc([C@@H](C)N(CC3CC3)c3nc4c(C(=O)O)cccc4o3)cc2)c1 | 58 |
| CCCCN(c1nc2c(C(=O)O)cccc2o1)[C@H](C)c1ccc(-c2cc(Cl)ccc2-c2nc(=O)o[nH]2)cc1 | 42 |

Test system: not listed separately
Test: Cmax in cynomolgus monkey at 10 mg/kg, po by LC-MS/MS analysis
Format: ADME, organism-based, Macaca fascicularis
Parameters: route oral, dose 10 mg/kg
Settings: in vivo
Method in brief: as §1

| Compound | Cmax [ng/mL] |
| --- | --- |
| Cc1ccc(-c2nc(=O)o[nH]2)c(-c2ccc([C@@H](C)N(CC3CC3)c3nc4c(C(=O)O)cccc4o3)cc2)c1 | 6950 |
| CCCCN(c1nc2c(C(=O)O)cccc2o1)[C@H](C)c1ccc(-c2cc(Cl)ccc2-c2nc(=O)o[nH]2)cc1 | 2110 |

Test system: not listed separately
Test: Cmax in cynomolgus monkey at 1 mg/kg, po administered as cassette dose by LC-MS/MS analysis
Format: ADME, organism-based, Macaca fascicularis
Parameters: route oral, dose 1 mg/kg
Settings: in vivo
Method in brief: as §2

| Compound | Cmax [ng/mL] |
| --- | --- |
| C[C@H](c1ccc(-c2cc(F)ccc2-c2nc(=O)o[nH]2)cc1)N(CC1CC1)c1nc2c(C(=O)O)cccc2o1 | 1490 |
| Cc1ccc(-c2nc(=O)o[nH]2)c(-c2ccc([C@@H](C)N(CC3CC3)c3nc4c(C(=O)O)cccc4o3)cc2)c1 | 1490 |
| CCCCN(c1nc2c(C(=O)O)cccc2o1)[C@H](C)c1ccc(-c2cc(Cl)ccc2-c2nc(=O)o[nH]2)cc1 | 361 |

Test system: not listed separately
Test: Ratio of fraction unbound in cynomolgus monkey plasma at 10 mg/kg to IC50 of inhibition of chemR23 in human CAL1 cells
Format: organism-based
Settings: in vivo

| Compound | Ratio |
| --- | --- |
| Cc1ccc(-c2nc(=O)o[nH]2)c(-c2ccc([C@@H](C)N(CC3CC3)c3nc4c(C(=O)O)cccc4o3)cc2)c1 | 1 |
| CCCCN(c1nc2c(C(=O)O)cccc2o1)[C@H](C)c1ccc(-c2cc(Cl)ccc2-c2nc(=O)o[nH]2)cc1 | 0.5 |

Test system: not listed separately
Test: Plasma concentration in cynomolgus monkey at 50 mg/kg, po measured at 2 hrs of administration
Format: ADME, organism-based, Macaca fascicularis
Settings: not given
Method in brief: as §3

| Compound | concentration at 2 h [µM] |
| --- | --- |
| Cc1ccc(-c2nc(=O)o[nH]2)c(-c2ccc([C@@H](C)N(CC3CC3)c3nc4c(C(=O)O)cccc4o3)cc2)c1 | 178 |

Test system: not listed separately
Test: Plasma concentration in cynomolgus monkey at 50 mg/kg, po measured at 4 hrs of administration
Format: ADME, organism-based, Macaca fascicularis
Settings: not given
Method in brief: as §3

| Compound | concentration at 4 h [µM] |
| --- | --- |
| Cc1ccc(-c2nc(=O)o[nH]2)c(-c2ccc([C@@H](C)N(CC3CC3)c3nc4c(C(=O)O)cccc4o3)cc2)c1 | 204 |

Test system: not listed separately
Test: Induction of chemR23 internalization on pDCs of cynomolgus monkey assessed as chemR23 expression relative to pre-dose at 50 mg/kg, po measured at 8 hrs of administration by flow cytometric analysis
Settings: not given

| Compound | ChemR23 expression [%] |
| --- | --- |
| Cc1ccc(-c2nc(=O)o[nH]2)c(-c2ccc([C@@H](C)N(CC3CC3)c3nc4c(C(=O)O)cccc4o3)cc2)c1 | 44 |
